From the EternaBench riboswitch data come the findings set out here.

In this data set the test system is MS2 coat protein. In words: apparent Kd, MS2 coat protein; higher = weaker binding; RNA-MaP array. The gist of the method: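 Incubations were done at room temperature with fluorescently labeled MS2 coat protein at 1.5 nM to 3 μM and designed RNAs transcribed on an Illumina sequencing chip from sequenced DNA templates, with or without input ligand. Apparent Kd is the median of binding curves fitted for each cluster. Designs with fewer than 10 measured clusters were excluded.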

The mark [1] stands for this setting: designed as: ON switch for flavin mononucleotide, no ligand.
Where [2] appears, read: ligand present: flavin mononucleotide, designed as: ON switch for flavin mononucleotide.
Where [3] appears, read: designed as: OFF switch for flavin mononucleotide, no ligand.
Setting [4] is: ligand present: flavin mononucleotide, designed as: OFF switch for flavin mononucleotide.
Where [5] appears, read: designed as: ON switch for tryptophan, no ligand.
Where [6] appears, read: ligand present: tryptophan, designed as: ON switch for tryptophan.

As usually defined, the apparent Kd is a dissociation constant that holds for the conditions of the assay. For “UGUAGCCGCGAGAAGGUAAGCUAAGGAUGUGGUAUCAACGACUACAUGAGGAUCACCCAUGUGCUUAAGGAUAUCGAGGUGGAG”, the “apparent Kd” value runs as follows: under setting [1], 62.5 nM; under setting [2], 104 nM. As to “AGAACUUUGGUGGAUACCAGCUUCUGGCCAUCCUUCAAAUACAUGAGGAUCACCCAUGUUAGCCCUUGGCAGCCAACAUAGACUG”, the “apparent Kd” value (designed as: OFF switch for theophylline, no ligand) was found to be 22.4 nM and the “apparent Kd” value (ligand present: theophylline, designed as: OFF switch for theophylline) turned out to be 222 nM. In the case of “CUAAAACAUGAGGAUCACCCAUGUCAUUUAACUCAAGGAUAUAGAUCUGAGAGCUCAGCGCUAGAAGGUGAUUUUG”, the “apparent Kd” value is, setting by setting: under setting [1], 55.1 nM; under setting [2], 40.3 nM. As to “CCUCGUCCGUACAUGAGGAUCACCCAUGUGAGCCCUAAACCCAGAAGGCAAUGAAUACCUAUUCUUGAGGAUAUGGAUCACCGU”, the “apparent Kd” value reads like this: under setting [3], 279 nM; under setting [4], 185 nM.

Consider “GCCUUAGGGGCAGGAUAUUUCGAGGACCUCAACAUGAGGAUCACCCAUGUACCGCAAUCGUCUCUAAAGAAGGGCCUCUUGCUC”, for which the “apparent Kd” value amounted to 53.9 nM under setting [1] and 28.5 nM under setting [2].

With “UAUCGCGCGGCGGCCGCCACUAAUGGCAGAUCUGUCGACUAACAUGAGGAUCACCCAUGUCUAACUAGGACCGGGCCCAAGUUGU”, the “apparent Kd” value reads like this: under setting [5], 47.5 nM; under setting [6], 40.2 nM. For “GCUUGACAUGAGGAUCACCCAUGUAAAUGAGAGACAGGAUAUACGAGACACGUAGGGUAGGUAGAAGGGUCGACUG”, the “apparent Kd” value reads like this: under setting [1], 15.1 nM; under setting [2], 9.69 nM. As to “GUGGCAGGUGUCAGCCACAUGAGGAUCACCCAUGUUACUGAUCAGGAUAUUCGUGUGCGUCGCCGGAAGAAGGGAUUUGGACAU”, the “apparent Kd” value was found to be 123 nM under setting [3] and 64.1 nM under setting [4]. With “AGUGGUGCAACUGAUACCAGAUUUAUACGAGACAUGAGGAUCACCCAUGUCGAAAGACAAAUCCCUUGGCAGCAGACACGAUCCC”, the “apparent Kd” value runs as follows: (designed as: ON switch for theophylline, no ligand) 9.42 nM; (ligand present: theophylline, designed as: ON switch for theophylline) 8.85 nM. Consider “AGCUCACAUGAGGAUCACCCAUGUCAAUUGUCAUCCUAUUGUAGAAGGCCGACACUGAUAUUAACGGAGGAUAUACGAGACAAU”, for which the “apparent Kd” value reads like this: under setting [1], 15.2 nM; under setting [2], 7.85 nM. In the case of “AUGCACUCAGUCAGGAUAUGCAACUUAUAAUACAGGCAGAAGGGACAUGAGGAUCACCCAUGUGGCCGGUAAGA”, the “apparent Kd” value under setting [3] was 9.13 nM and the “apparent Kd” value under setting [4] turned out to be 39.1 nM. For “GUAUACAUGAGGAUCACCCAUGUCGUUCUCUUGAGAUGAACAGAGGAUAUGUGAGUAAUAGCGUGACAGAAGGCUGGACAUGAU”, in that order: 27.7 nM and 16.9 nM. On to “CAAGUAGUGGCAUUAACAUGAGGAUCACCCAUGUUGUGCGUCAGAAGGGCUCUAAUGGAUAACCAGCAGGAUAUGAUUUUCAUC”, for which the “apparent Kd” value runs as follows: under setting [1], 6.92 nM; under setting [2], 6.89 nM. For “UACAUGAGGAUCACCCAUGUCAAACCGUUCUAGGACUAGGUAAGAAGGGUCAUCCUACAAUGUUGACAGGAUAUUACGUAGCUG”, in that order: 348 nM and 71.3 nM. In the case of “AACAUUAGAGGAUAUAUCAUCUUUCACAUGAGGAUCACCCAUGUUCCUCAGUGUUAGUGUAUAGAAGGCUAAGACA”, the “apparent Kd” value reads like this: under setting [3], 279 nM; under setting [4], 26.9 nM. For “GGUUAACAUGAGGAUCACCCAUGUAAGGAUAUCGGGCUGUCCAGGCGAUAGUACACGUCGAGAAGGUACGCGGU”, in that order: 10.8 nM and 12.2 nM. In the case of “ACAUGAGGAUCACCCAUGUACAUUUAUACUGGGAGACUAUCGUAGGAUAUAUGAACAAGCAUUCUAUAGAAGGACGAAAAGAUC”, the “apparent Kd” value turned out to be 59.4 nM under setting [3] and 40.4 nM under setting [4]. For the sequence “UUGAUCUGACGAGGAUAUAUCAUAACACCUUUGAUAGAAGGCGUGAUCGACAUGAGGAUCACCCAUGUGCGUGACUUUGGUAGU”, the “apparent Kd” value worked out at 11.6 nM under setting [1] and 10.8 nM under setting [2].

Regarding “GGUUGACAUGAGGAUCACCCAUGUGAGGAUAUAACAAGUGGGAGCUCUCCAUGAAAAGUUAGAAGGCACUUGGU”, the “apparent Kd” value is 61.8 nM under setting [3] and 52.9 nM under setting [4].

Regarding “ACAAGAGUAAAACAUACAUGAGGAUCACCCAUGUUAUCAACAAAGGAUAUCGUUGUGGUAGGGAACGAGAAGGUUGCAAAAUCA”, the “apparent Kd” value is, setting by setting: under setting [1], 15.4 nM; under setting [2], 11.7 nM. Turning to “AUGCCUCCACUAGGAUAUUACAUCUACAUUUCCACUUUCAAACAGACAUGAGGAUCACCCAUGUGUAAGAAGGAGUGCCUAGAG”, the “apparent Kd” value under setting [4] is 8.45 nM.

For the sequence “GCAGGUAAGUAGAAGGGUCGCACCAUACUGACGACAGGAUAUACUGUCCGAAACUCGUCAUUACAUGAGGAUCACCCAUGUUUA”, the “apparent Kd” value was determined as 21.2 nM under setting [3] and 11.1 nM under setting [4]. “UCAAUACAGUCGGCCGCCACUGUAACCAAACCUACAUACCAACAUGAGGAUCACCCAUGUUUAUACAGGACCGGGACCUCUAUGA”: the “apparent Kd” value reads like this: under setting [5], 36.6 nM; under setting [6], 28.5 nM.
